Experimental data taken from ChEMBL document CHEMBL4665692, “Synthesis and Antimicrobial Activity of Burkholderia-Related 4-Hydroxy-3-methyl-2-alkenylquinolines (HMAQs) and Their N-Oxide Counterparts” (2020).
≈ marks a conversion by molar mass, not a printed value. Calls of active or inactive are those of the source. The calls are words filed in the database; no cut-off is given here.

Tests used:
[1] = tested on: Fusarium oxysporum; experiment: Antifungal activity against Fusarium oxysporum after 48 hrs by CLSI protocol based broth microdilution assay; assay type: functional
Outline: (§1)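 Molds (A. niger, F. oxyporum, F. solani, Mucorales TM29) were grown 4 days at 25 °C on PDA, and spores were harvested in sterile water and counted by hemacytometer. Spores (2 × 10⁴ mL⁻¹) went into L-glutamine RPMI 1640, MOPS-buffered to pH 7.0, with serially diluted compound (top 100 μM). Incubated 2 days at room temperature; OD600 read; MIC.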

[2] = tested on: Fusarium solani; experiment: Antifungal activity against Fusarium solani after 48 hrs by CLSI protocol based broth microdilution assay; assay type: functional; outline: as §1
[3] = tested on: Bacillus subtilis; experiment: Antibacterial activity against Bacillus subtilis after 48 hrs by CLSI protocol based broth microdilution assay; assay type: functional
Outline: (§2)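 Strains (B. subtilis PY79, P. peoriae LMG1611, S. aureus Newman, S. agalactiae ATCC27956, E. coli ATCC25922, P. aeruginosa PA14, P. fluorescens LMG1794, X. campestris Xg, A. pleuropneumoniae) were grown overnight in TSB at 30 °C with shaking, then suspended in Mueller-Hinton broth, final OD600 0.01. Twofold-series compound, 100 to 0.78 μM, from 20 mM DMSO stock. Incubated 48 h, 30 °C, 250 rpm; OD600 read; MIC.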

[4] = tested on: Candida albicans; experiment: Antifungal activity against Candida albicans after 48 hrs by CLSI protocol based broth microdilution assay; assay type: functional
[5] = tested on: Streptococcus agalactiae; experiment: Antibacterial activity against Streptococcus agalactiae after 48 hrs by CLSI protocol based broth microdilution assay; assay type: functional; outline: as §2
[6] = tested on: Cryptococcus neoformans; experiment: Antifungal activity against Cryptococcus neoformans after 48 hrs by CLSI protocol based broth microdilution assay; assay type: functional
[7] = tested on: Staphylococcus aureus; experiment: Antibacterial activity against Staphylococcus aureus after 48 hrs by CLSI protocol based broth microdilution assay; assay type: functional; outline: as §2
[8] = tested on: Aspergillus niger; experiment: Antifungal activity against Aspergillus niger after 48 hrs by CLSI protocol based broth microdilution assay; assay type: functional; outline: as §1
[9] = tested on: Pseudomonas fluorescens; experiment: Antibacterial activity against Pseudomonas fluorescens after 48 hrs by CLSI protocol based broth microdilution assay; assay type: functional; outline: as §2
[10] = tested on: Xanthomonas campestris; experiment: Antibacterial activity against Xanthomonas campestris after 48 hrs by CLSI protocol based broth microdilution assay; assay type: functional; outline: as §2
[11] = tested on: Actinobacillus pleuropneumoniae; experiment: Antibacterial activity against Actinobacillus pleuropneumoniae after 48 hrs by CLSI protocol based broth microdilution assay; assay type: functional; outline: as §2
[12] = tested on: Mucorales; experiment: Antifungal activity against Mucorales after 48 hrs by CLSI protocol based broth microdilution assay; assay type: functional; outline: as §1
[13] = Antibacterial activity against Paenibacillus peoriae after 48 hrs by CLSI protocol based broth microdilution assay; assay type: functional; outline: as §2
[14] = tested on: Escherichia coli; experiment: Antibacterial activity against Escherichia coli after 48 hrs by CLSI protocol based broth microdilution assay; assay type: functional; outline: as §2
[15] = tested on: Pseudomonas aeruginosa; experiment: Antibacterial activity against Pseudomonas aeruginosa after 48 hrs by CLSI protocol based broth microdilution assay; assay type: functional; outline: as §2
[16] = tested on: hmqA (Burkholderia ambifaria); experiment: Inhibition of beta-galactosidase hmqA mutant (Burkholderia ambifaria) by lacZ reporter gene assay

Row | MIC [1] | MIC [2] | MIC [3] | MIC [4] | MIC [5] | MIC [6] | MIC [7] | MIC [8] | MIC [9] | MIC [10] | MIC [11] | MIC [12] | MIC [13] | MIC [14] | MIC [15] | Activity [16] | SMILES
1 | 12.5 µM (≈ 3.19 µg/mL) | > 100 µM | 1.56 µM (≈ 0.398 µg/mL) | > 100 µM | 1.56 µM (≈ 0.398 µg/mL) | 3.13 µM (≈ 0.799 µg/mL) | 1.56 µM (≈ 0.398 µg/mL) | > 100 µM | 25 µM (≈ 6.38 µg/mL) | 100 µM (≈ 25.5 µg/mL) | 3.13 µM (≈ 0.799 µg/mL) | 6.25 µM (≈ 1.6 µg/mL) | 12.5 µM (≈ 3.19 µg/mL) | 100 µM (≈ 25.5 µg/mL) | > 100 µM | Active | CCCC/C=C/Cc1[nH]c2ccccc2c(=O)c1C
2 | 12.5 µM (≈ 3.54 µg/mL) | 6.25 µM (≈ 1.77 µg/mL) | 1.56 µM (≈ 0.442 µg/mL) | > 100 µM | 1.56 µM (≈ 0.442 µg/mL) | 1.56 µM (≈ 0.442 µg/mL) | 1.56 µM (≈ 0.442 µg/mL) | > 100 µM | 50 µM (≈ 14.2 µg/mL) | 100 µM (≈ 28.3 µg/mL) | 1.56 µM (≈ 0.442 µg/mL) | 12.5 µM (≈ 3.54 µg/mL) | 12.5 µM (≈ 3.54 µg/mL) | 100 µM (≈ 28.3 µg/mL) | > 100 µM | – | CCCCCC/C=C/Cc1[nH]c2ccccc2c(=O)c1C
3 | > 100 µM | > 100 µM | 1.56 µM (≈ 0.42 µg/mL) | > 100 µM | 1.56 µM (≈ 0.42 µg/mL) | 1.56 µM (≈ 0.42 µg/mL) | 1.56 µM (≈ 0.42 µg/mL) | > 100 µM | 25 µM (≈ 6.73 µg/mL) | 100 µM (≈ 26.9 µg/mL) | 1.56 µM (≈ 0.42 µg/mL) | 12.5 µM (≈ 3.37 µg/mL) | 12.5 µM (≈ 3.37 µg/mL) | 100 µM (≈ 26.9 µg/mL) | 50 µM (≈ 13.5 µg/mL) | Active | CCCCC/C=C/Cc1[nH]c2ccccc2c(=O)c1C
4 | > 100 µM | > 100 µM | 1.56 µM (≈ 0.423 µg/mL) | > 100 µM | 1.56 µM (≈ 0.423 µg/mL) | 50 µM (≈ 13.6 µg/mL) | 1.56 µM (≈ 0.423 µg/mL) | > 100 µM | 50 µM (≈ 13.6 µg/mL) | 6.25 µM (≈ 1.7 µg/mL) | 1.56 µM (≈ 0.423 µg/mL) | > 100 µM | 1.56 µM (≈ 0.423 µg/mL) | 25 µM (≈ 6.78 µg/mL) | 50 µM (≈ 13.6 µg/mL) | – | CCCC/C=C/Cc1c(C)c(=O)c2ccccc2n1O
5 | > 100 µM | > 100 µM | 3.13 µM (≈ 0.937 µg/mL) | > 100 µM | 1.56 µM (≈ 0.467 µg/mL) | 6.25 µM (≈ 1.87 µg/mL) | 1.56 µM (≈ 0.467 µg/mL) | > 100 µM | 25 µM (≈ 7.49 µg/mL) | 12.5 µM (≈ 3.74 µg/mL) | 1.56 µM (≈ 0.467 µg/mL) | > 100 µM | 1.56 µM (≈ 0.467 µg/mL) | 6.25 µM (≈ 1.87 µg/mL) | 12.5 µM (≈ 3.74 µg/mL) | – | CCCCCC/C=C/Cc1c(C)c(=O)c2ccccc2n1O
6 | > 100 µM | > 100 µM | 1.56 µM (≈ 0.445 µg/mL) | > 100 µM | 1.56 µM (≈ 0.445 µg/mL) | 12.5 µM (≈ 3.57 µg/mL) | 1.56 µM (≈ 0.445 µg/mL) | > 100 µM | 25 µM (≈ 7.13 µg/mL) | 3.13 µM (≈ 0.893 µg/mL) | 1.56 µM (≈ 0.445 µg/mL) | > 100 µM | 1.56 µM (≈ 0.445 µg/mL) | 6.25 µM (≈ 1.78 µg/mL) | 25 µM (≈ 7.13 µg/mL) | – | CCCCC/C=C/Cc1c(C)c(=O)c2ccccc2n1O
